Measured values from ChEMBL document CHEMBL4842389, “Discovery of Dolastatinol: A Synthetic Analog of Dolastatin 10 and Low Nanomolar Inhibitor of Tubulin Polymerization” (ACS Med Chem Lett, 2021).
Active and inactive are the calls of the source. No cut-off for these calls is given here. Square brackets hold non-standard residues; d marks the D form. Peptide text beside a SMILES is read from it. Dolaproine = CO[C@@H]([C@@H]1CCCN1)[C@@H](C)C(=O)O; Dil = CC[C@H](C)[C@H](NC)[C@@H](CC(=O)O)OC; NMeV = CN[C@H](C(=O)O)C(C)C

Legend:
SK-BR-3 = experiment: Cytotoxicity against human SKBR3 cells assessed as reduction in cell viability incubated for 96 hrs by XTT assay; type: functional, cell-based; conditions: SK-BR-3, 96 h
Method in brief: (§1)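 XTT viability assay on human breast cancer cells. Cells were seeded at 5000 cells/well, left to adhere overnight, then exposed to increasing compound concentrations for 96 h in complete medium with DMSO below 0.05% final. Wells were washed and refed, then given XTT reagent for 3 h, with absorbance read at 450 nm. Response was normalized to DMSO controls. Tetraplicates, three independent experiments. IC50 from a four-parameter variable-slope fit.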

BT-474 = experiment: Cytotoxicity against human BT-474 cells assessed as reduction in cell viability incubated for 96 hrs by XTT assay; type: functional, cell-based; conditions: BT-474, 96 h; method in brief: as §1
MDA-MB-231 [1] = experiment: Cell cycle arrest in human MDA-MB-231 cells assessed as accumulation at G1 phase at 125 nM after 24 hrs by RNaseA/propidium iodide staining based FACSCalibur flow cytometry (reference value: 37.64 %); type: functional
Tubulin (Homo sapiens) = Tubulin (Homo sapiens) (UniProt P68371+Q9H4B7+P0DPH7+P68366+Q13509+Q71U36+P04350+Q3ZCM7+P07437+P68363+Q9BQE3+Q6PEY2+Q13885+Q9BVA1+Q9BUF5); experiment: Inhibition of microtubule in human MDA-MB-231 cells assessed as reduction in microtubule network in interphase cells measured after 24 hrs by DAPI staining based immunofluorescence microscopic analysis; type: cell-based; conditions: dose 5-625 nM
Method in brief: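 MDA-MB-231 cells (10 000/well, 70–80% confluent) treated 24 h at 5, 25, 125 and 625 nM in DMEM. Fixed in 4% paraformaldehyde, permeabilized with 0.2% Triton X-100, blocked in 5% BSA, stained with anti-α-tubulin (DM1A, 1:800, 16 h) and Alexa Fluor 488 secondary, nuclei with DAPI. Imaged at 40×; interphase microtubule network quantified, unpaired two-tailed t test.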

MDA-MB-231 [2] = experiment: Induction of mitochondrial disintegration in human MDA-MB-231 cells at 625 nM measured after 24 hrs by Mitotracker green dye based fluorescence microscopy; type: functional, cell-based
Method in brief: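 MDA-MB-231 cells (7000/well) grown overnight in DMEM with 10% FBS, then given 5, 25, 125 or 625 nM for 24 h. Live cells labelled 30 min with 75 nM MitoTracker Green FM in serum- and phenol red-free DMEM, counterstained with DAPI for 15 min, and imaged by fluorescence microscopy at 40× to view mitochondrial fission.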

MDA-MB-231 [3] = experiment: Cell cycle arrest in human MDA-MB-231 cells assessed as accumulation at S phase at 125 nM after 24 hrs by RNaseA/propidium iodide staining based FACSCalibur flow cytometry (reference value: 19.96 %); type: functional
MDA-MB-231 [4] = experiment: Cell cycle arrest in human MDA-MB-231 cells assessed as accumulation at G2/M phase at 125 nM after 24 hrs by RNaseA/propidium iodide staining based FACSCalibur flow cytometry (reference value: 26.37 %); type: functional
MDA-MB-231 [5] = experiment: Inhibition of cell migration in human MDA-MB-231 cells assessed as reduction of cell mobility at 5 nM measured at 24 hrs by well scratch method; type: functional, cell-based
Method in brief: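 MDA-MB-231 cells (3 × 10^4/well) attached overnight, then exposed to 5 nM in serum-free DMEM for 48 h. Monolayer scratched, debris washed off, complete medium added without drug. Images taken at 10× at 0 h and after 24 h; percentage wound coverage quantified. Two-tailed unpaired t test.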

MDA-MB-231 [6] = experiment: Cell cycle arrest in human MDA-MB-231 cells assessed as accumulation at sub G1 phase at 125 nM after 24 hrs by RNaseA/propidium iodide staining based FACSCalibur flow cytometry (reference value: 3.27 %); type: functional
MDA-MB-231 [7] = experiment: Cytotoxicity against human MDA-MB-231 cells assessed as reduction in cell viability incubated for 96 hrs by XTT assay; type: functional, cell-based; method in brief: as §1

With `CC[C@H](C)[C@@H]([C@@H](CC(=O)N1CCC[C@H]1[C@H](OC)[C@@H](C)C(=O)N[C@@H](Cc1ccccc1)C(=O)O)OC)N(C)C(=O)[C@@H](NC(=O)[C@@H](NC)C(C)C)C(C)C` (H-[NMeV]V[Dil][Dolaproine]F-OH) the IC50 (SK-BR-3) was 5.3 nM, the IC50 (BT-474) was 8.8 nM and the Activity (MDA-MB-231 [1]) was 30.88%. For the same compound, the inhibition (Tubulin (Homo sapiens)) was “Dose-Dependent Effect”, the Activity (MDA-MB-231 [2]) was “inactive” and the Activity (MDA-MB-231 [3]) was 16.11%. The Activity (MDA-MB-231 [4]) was 32.79%, the inhibition (MDA-MB-231 [5]) was “Active” and the Activity (MDA-MB-231 [6]) was 9.66%. The IC50 (MDA-MB-231 [7]) was “Not Active”.
